Data from ChEMBL document CHEMBL2401707, “Potentiating 1-(2-hydroxypropyl)-2-styryl-5-nitroimidazole derivatives against antibacterial agents: design, synthesis and biology analysis” (Eur J Med Chem, 2013).
Converted amounts (≈) assume the structure as drawn.

How the values were obtained:
[1] = Cytotoxicity against human macrophages assessed as cell viability after 24 hrs by MTT assay; assay type: cell-based, Macrophage
How it was run: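 Human macrophages in DMEM with 10% FBS and antimycotic, 1.8×10⁴ cells/well. Exposed to 160, 40, 10, 2.5 and 0.25 µg/mL compound (added in 10% DMSO) for 24 h at 37 °C, 5% CO₂. MTT (2.5 mg/mL) added for a further 4 h, formazan dissolved in DMSO.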

Bacillus subtilis = test: Antibacterial activity against Bacillus subtilis assessed as survival after 24 hrs by MTT assay; assay type: functional, organism-based
How it was run: (§1)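 Broth microdilution in Mueller-Hinton broth. Cells grown to mid-log phase, diluted 10000-fold, and 10⁶ to 10⁷ CFU inoculated per well. Incubated 37 °C for 24 h. Drug-containing medium then added to final 40, 10, 2.5 and 0.25 µg/mL. After 12 h, MTT in PBS added; 4 h later medium discarded and formazan dissolved in DMSO. A490 read; at least three replicates.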

Bacillus thuringiensis = test: Antibacterial activity against Bacillus thuringiensis assessed as survival after 24 hrs by MTT assay; assay type: functional, organism-based; how it was run: as §1
Pseudomonas aeruginosa = test: Antibacterial activity against Pseudomonas aeruginosa assessed as survival after 24 hrs by MTT assay; assay type: functional, organism-based; how it was run: as §1
Escherichia coli = test: Antibacterial activity against Escherichia coli assessed as survival after 24 hrs by MTT assay; assay type: functional, organism-based; how it was run: as §1
[2] = Inhibition of Escherichia coli FabH overexpressed in Escherichia coli DH10B using holo-ACP as substrate after 1 min
How it was run: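 Enzyme was purified by Ni-NTA with imidazole gradient elution and stored in 20 mM Tris pH 7.6, 100 mM NaCl, 1 mM DTT, 20% glycerol. Reaction: 0.5 nM E. coli FabH, 20 mM Na₂HPO₄ pH 7.0, 0.5 mM DTT, 0.25 mM MgCl₂, 2.5 µM holo-ACP, preincubated 1 min. Started with acetyl-CoA, NADH and NADPH mix; ran 19 min. Stopped with ice-cold TCA; ³H incorporation in pellet counted by liquid scintillation. Inhibitors added from DMSO stock, final DMSO ≤2%; IC50 determined.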

[3] = Cytotoxicity against human macrophages assessed as morphological changes at 2.5 to 160 ug/mL after 24 hrs by phase contrast microscopic analysis; assay type: cell-based; details: macrophage
How it was run: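 Human macrophages exposed for 24 h to 2.5, 10, 40 and 160 µg/mL, Giemsa-stained and examined by phase contrast microscopy. Morphology compared with untreated control cells. The minimum cytotoxic concentration is the level causing a microscopically detectable alteration of normal cell morphology.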

Row | IC50 [2] [µM] | SMILES | CC50 at 24 h [1] [nM] | IC50 (Bacillus subtilis) [µg/mL] | IC50 (Bacillus thuringiensis) [µg/mL] | IC50 (Pseudomonas aeruginosa) [µg/mL] | IC50 (Escherichia coli) [µg/mL] | Activity [3]
1 |  | CC(O)Cn1c([N+](=O)[O-])cnc1/C=C/c1cccc(Cl)c1 (centres undefined) | 520 | 55.3 (≈ 180 µM) | 21.4 (≈ 69.5 µM) | 35 (≈ 114 µM) | 86.7 (≈ 282 µM) | 
2 | 78.8 | Cc1ccc(/C=C/c2ncc([N+](=O)[O-])n2CC(C)O)cc1 (centres undefined) | 860 | 8.9 (≈ 31 µM) | 8.6 (≈ 29.9 µM) | 22.8 (≈ 79.4 µM) | 111 (≈ 388 µM) | 
3 | 10.8 | CC(O)Cn1c([N+](=O)[O-])cnc1/C=C/c1cccc(Br)c1 (centres undefined) | 620 | 15.3 (≈ 43.4 µM) | 8.2 (≈ 23.3 µM) | 30.9 (≈ 87.7 µM) | 45.4 (≈ 129 µM) | 
4 |  | CC(O)Cn1c([N+](=O)[O-])cnc1/C=C/c1ccccc1Br (centres undefined) | 490 | 6 (≈ 17 µM) | 11.4 (≈ 32.4 µM) | 11.1 (≈ 31.5 µM) | 63.6 (≈ 181 µM) | 
5 |  | CC(O)Cn1c([N+](=O)[O-])cnc1/C=C/c1c(F)cccc1Cl (centres undefined) | 710 | 112 (≈ 343 µM) | 6.1 (≈ 18.7 µM) | 5.7 (≈ 17.5 µM) | 119 (≈ 365 µM) | 
6 | 9.5 | COc1ccc(/C=C/c2ncc([N+](=O)[O-])n2CC(C)O)cc1 (centres undefined) | 560 | 12.3 (≈ 40.6 µM) | 13.6 (≈ 44.8 µM) | 42.8 (≈ 141 µM) | 46.1 (≈ 152 µM) | 
7 | 4.6 | CC(O)Cn1c([N+](=O)[O-])cnc1/C=C/c1ccc([N+](=O)[O-])cc1 (centres undefined) | 410 | 32.5 (≈ 102 µM) | 11.7 (≈ 36.8 µM) | 5.9 (≈ 18.5 µM) | 36.8 (≈ 116 µM) | 
8 |  | CC(O)Cn1c([N+](=O)[O-])cnc1/C=C/c1ccc(Br)cc1 (centres undefined) | 550 | 38 (≈ 108 µM) | 56.2 (≈ 160 µM) | 15.2 (≈ 43.2 µM) | 50.8 (≈ 144 µM) | 
9 | 8.9 | CC(O)Cn1c([N+](=O)[O-])cnc1/C=C/c1cccc(F)c1 (centres undefined) | 1030 | 11.8 (≈ 40.5 µM) | 79.2 (≈ 272 µM) | 15 (≈ 51.5 µM) | 120 (≈ 412 µM) | 
10 |  | CC(O)Cn1c([N+](=O)[O-])cnc1/C=C/c1ccccc1F (centres undefined) | 1410 | 3.4 (≈ 11.7 µM) | 60.3 (≈ 207 µM) | 39.4 (≈ 135 µM) | 72.7 (≈ 250 µM) | 
11 |  | COc1ccccc1/C=C/c1ncc([N+](=O)[O-])n1CC(C)O (centres undefined) | 480 | 10.5 (≈ 34.6 µM) | 19.1 (≈ 63 µM) | 83.8 (≈ 276 µM) | 78.6 (≈ 259 µM) | 
12 |  | CC(O)Cn1c([N+](=O)[O-])cnc1/C=C/c1ccccc1 (centres undefined) | 1500 | 78.9 (≈ 289 µM) | 45.6 (≈ 167 µM) | 28 (≈ 102 µM) | > 200 | 
13 |  | CC(O)Cn1c([N+](=O)[O-])cnc1/C=C/c1ccc(F)cc1 (centres undefined) | 420 | 47.1 (≈ 162 µM) | 28.1 (≈ 96.5 µM) | 24.2 (≈ 83.1 µM) | 45.3 (≈ 156 µM) | 
14 | 43.2 | CC(O)Cn1c([N+](=O)[O-])cnc1/C=C/c1ccc2ccccc2c1 (centres undefined) | 790 | 23.5 (≈ 72.7 µM) | 52.2 (≈ 161 µM) | 42.1 (≈ 130 µM) | 108 (≈ 335 µM) | 
15 | 6.3 | NC[C@H]1O[C@H](O[C@H]2[C@H](O)[C@@H](O[C@H]3O[C@H](CO)[C@@H](O)[C@H](N)[C@H]3O)[C@H](N)C[C@@H]2N)[C@H](O)[C@@H](O)[C@@H]1O [KANAMYCIN] |  | 8.9 (≈ 18.4 µM) | 9.5 (≈ 19.6 µM) | 6.8 (≈ 14 µM) | 47.3 (≈ 97.6 µM) | 
16 | 11.5 | CC(O)Cn1c([N+](=O)[O-])cnc1/C=C/c1ccccc1Cl (centres undefined) | 480 | 7.5 (≈ 24.4 µM) |  | 15.4 (≈ 50 µM) | 56.3 (≈ 183 µM) | 
17 |  | CC(O)Cn1c([N+](=O)[O-])cnc1/C=C/c1ccc(Cl)cc1 (centres undefined) | 980 | 79.5 (≈ 258 µM) | 52.5 (≈ 171 µM) | 17.6 (≈ 57.2 µM) | 102 (≈ 331 µM) | 
18 |  | CC(O)Cn1c([N+](=O)[O-])cnc1/C=C/c1ccc(Cl)cc1Cl (centres undefined) | 810 | 58.1 (≈ 170 µM) | 18.8 (≈ 54.9 µM) | 8.7 (≈ 25.4 µM) | 111 (≈ 325 µM) | 
19 | 5.1 | CC(O)Cn1c([N+](=O)[O-])cnc1/C=C/c1cccc([N+](=O)[O-])c1 (centres undefined) | 430 | 31.1 (≈ 97.7 µM) | 20.6 (≈ 64.7 µM) | 32.7 (≈ 103 µM) | 38.8 (≈ 122 µM) | 
20 |  | CC(O)Cn1c([N+](=O)[O-])cnc1/C=C/c1ccc(N(C)C)cc1 (centres undefined) | 680 | 56.5 (≈ 179 µM) | > 200 | 75 (≈ 237 µM) | 108 (≈ 342 µM) | 
21 | 11 | CC(O)Cn1c([N+](=O)[O-])cnc1/C=C/c1ccccc1[N+](=O)[O-] (centres undefined) | 1090 | 12.3 (≈ 38.6 µM) | 72.9 (≈ 229 µM) | 7.4 (≈ 23.2 µM) | 40.3 (≈ 127 µM) | Non-toxic
22 |  | COc1cccc(/C=C/c2ncc([N+](=O)[O-])n2CC(C)O)c1 (centres undefined) | 1300 | 25.7 (≈ 84.7 µM) | 56.2 (≈ 185 µM) | 6.7 (≈ 22.1 µM) | 181 (≈ 595 µM) | 
